The source of these data is the array DNA melting data of Ke et al. (doi:10.1101/2024.01.08.574731).

The nature of series [1]: folding enthalpy; higher = less favourable; fluorescence melt of hairpins on a sequencing array, two-state fit. The note with it: sodium 0.088 M. The method, boiled down: (§1)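 Cy3 fluorescence of library hairpins on a sequenced MiSeq flow cell, with annealed Cy3 and quencher oligos, was imaged in 50 mM Na-HEPES pH 8.0, 25 mM NaCl in 2.5 °C steps up to 60 °C. Signals were normalised to pre-quench Cy3 and to control variants. Melting temperature and folding enthalpy came from bootstrapped two-state fits, inverse-variance combined over four replicates. Fitted temperatures were raised by 9.35 °C to match UV melts.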

The nature of series [2]: melting temperature; fluorescence melt of hairpins on a sequencing array, two-state fit, raised by 9.35 °C to match UV melts. The following applies: sodium 0.088 M. In a few lines: as §1

As to GTTACCGAAAGGTGCAAC ((((((....)))..))), the folding enthalpy in series [1] is -8.88 kcal/mol. Moreover, in series [2], the Tm came to 27.3 °C.
Take GCTTAGCGAAAGCCAAGC ((((.((....)).)))): the folding enthalpy in series [1] was -22.1 kcal/mol. Moreover, the Tm in series [2] was determined as 53.5 °C.
The like results for GGAGCGGCGAAAGCCTCC (((..(((....)))))) were, in that order, -13.8 kcal/mol and 39.5 °C.
The like results for GATCTTAAGAAGATC ((((((...)))))) were, in that order, -25.5 kcal/mol and 40.5 °C.
For the sequence GATCAGAGAACTGATC ((((((....)))))), the folding enthalpy in series [1] was -30.5 kcal/mol. Also, in series [2], the Tm came out at 44.5 °C.
Take GACGGAGGAAACCCCGTC (((((.(....).))))): in series [1], the folding enthalpy was -37.5 kcal/mol. The Tm in series [2] is 51.3 °C.
GGATCTGAAAAGATCC ((((((....)))))): in series [1], the folding enthalpy is -37 kcal/mol. Moreover, the Tm in series [2] came to 58.3 °C.
The like results for GCGTAGCGAAAGCTGGGC ((..(((....)))..)) were, in that order, -12.1 kcal/mol and 49.3 °C.
The corresponding values for GGAGCCGAAAGGCGTCC ((((((....))).))) are -9.6 kcal/mol and 53.4 °C.
The corresponding values for GCGAGATCTCGC ((((....)))) are -35.4 kcal/mol and 54.1 °C.
As to GTACTCGGAAACAAGTAC (((((.(....).))))), in series [1], the folding enthalpy was -23.4 kcal/mol. Besides, the Tm in series [2] came to 32.5 °C.
The corresponding values for GATCCTAATTAGGATC ((((((....)))))) are -45.2 kcal/mol and 52 °C.
The like results for GCTTTCGAAAGAATGAGC ((((((....)))..))) were, in that order, -14.8 kcal/mol and 31.9 °C.
The corresponding values for GTTCGCGAAAGCGAAAAC ((((((....)))..))) are -9.22 kcal/mol and 47.4 °C.
As to GCAACTGGAAACAGTTGC (((((((....))))))), the folding enthalpy in series [1] is -47.5 kcal/mol. In addition, in series [2], the Tm stood at 67.1 °C.
The corresponding values for GAATATGCGAAAGCATTC (((..(((....)))))) are -9.12 kcal/mol and 25 °C.
The like results for GCAATCGAAAGATTTTGC ((((((....)))..))) were, in that order, -14.8 kcal/mol and 28.8 °C.
Take GATCTCAGAAGAGATC ((((((....)))))): in series [1], the folding enthalpy was -33.5 kcal/mol. In addition, in series [2], the Tm was 50.6 °C.
As for GATCATCCAAATGATC ((((((....)))))), in series [1], the folding enthalpy was -36.9 kcal/mol. Also, the Tm in series [2] worked out at 46.3 °C.
On to GCGTCCGGAAACGGACAC (.(((((....))))).), for which the folding enthalpy in series [1] was -11.2 kcal/mol. Also, the Tm in series [2] worked out at 51 °C.
The corresponding values for GCTATGCGAAAGCACTGC ((..(((....)))..)) are -15.3 kcal/mol and 36.3 °C.
As to GAAAAGGCGAAAGCCTTC (((..(((....)))))), the folding enthalpy in series [1] was -9.06 kcal/mol. In addition, the Tm in series [2] came to 38.9 °C.
Turning to GTGGGTGGAAACATCCAC ((((.((....)).)))), the folding enthalpy in series [1] is -32.4 kcal/mol. Moreover, in series [2], the Tm amounted to 53.5 °C.
The corresponding values for GTGCAACGAAAGTTCAC (((.(((....)))))) are -13.2 kcal/mol and 45.7 °C.
In the case of GTGACGGGAAACCGTTAC ((.((((....)))).)), the folding enthalpy in series [1] was -22.2 kcal/mol. Also, the Tm in series [2] worked out at 51.9 °C.
Regarding GTCGCAGGAAACTGTGGC (.(.(((....))).).), in series [1], the folding enthalpy is -29.9 kcal/mol. The Tm in series [2] stood at 42.8 °C.
Regarding GTCCCAACGAAAGTTGAC (((..(((....)))))), the folding enthalpy in series [1] is -9.31 kcal/mol. In addition, in series [2], the Tm stood at 25 °C.
With GGCCACGAAAGTGACGCC ((((((....)))..))), in series [1], the folding enthalpy is -21.7 kcal/mol. The Tm in series [2] was 52.1 °C.
For GGGCGTGGAAACACGCTC (.(((((....))))).), the folding enthalpy in series [1] was -14.5 kcal/mol. The Tm in series [2] came to 62.4 °C.
For the sequence GATCAACCTGTTGATC ((((((....)))))), the folding enthalpy in series [1] was -41 kcal/mol. Moreover, in series [2], the Tm worked out at 55.2 °C.
The corresponding values for GTCTAGGCGAAAGCCGAC (((..(((....)))))) are -10.8 kcal/mol and 44.5 °C.
For GTCTGAGGAAACCCAGAC (((((.(....).))))), the folding enthalpy in series [1] was -31.8 kcal/mol. The Tm in series [2] worked out at 45.9 °C.
The corresponding values for GCAGTACGAAAGTATGC (((.(((....)))))) are -31.3 kcal/mol and 48.4 °C.
GTGCTTCCGAAAGGACAC (((..(((....)))))): the folding enthalpy in series [1] was -22.1 kcal/mol. For the same sequence, the Tm in series [2] amounted to 39.7 °C.
With GGGGTGGGAAACCGCTCC ((.(.((....)).).)), in series [1], the folding enthalpy was -21.9 kcal/mol. In addition, the Tm in series [2] was 47.7 °C.
The corresponding values for GATCCTAACAAGGATC ((((((....)))))) are -32.6 kcal/mol and 51.5 °C.
The like results for GATGATGGAAACGTCATC (((((.(....).))))) were, in that order, -29.8 kcal/mol and 46.7 °C.
